The text below walks through data of ChEMBL document CHEMBL1649483, “Molecular analysis of the gyrA and gyrB quinolone resistance-determining regions of fluoroquinolone-resistant Clostridium difficile mutants selected in vitro” (2009).

As usually defined, the MIC is the smallest concentration in the dilution series that meets the test's criterion for growth inhibition.

Type in all cases: functional
Test [1] relates to Clostridioides difficile. As to the kind of experiment: Antimicrobial activity against Clostridium difficile BI2c harboring GyrB Arg447Lys mutant gene selected after 2 ug/ml of moxifloxacin by Etest method. In short, it runs like this: (§1)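 Stable in vitro-selected mutant tested for gatifloxacin susceptibility by Etest, per the manufacturer's instructions, with an 8 μg/ml breakpoint. For selection, the parent was grown in antibiotic-free brain heart infusion (BHI) for 24 h at 35°C under anaerobic conditions. […] Later steps used double the MIC. Stability was confirmed by three subcultures.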

Test [2] relates to Clostridioides difficile. As to the kind of experiment: Antimicrobial activity against Clostridium difficile A422F harboring GyrB Leu451Phe mutant gene selected after 8 ug/ml of levofloxacin by Etest method. In short, it runs like this: as §1
Test [3] concerns Clostridioides difficile. The experiment in a line: Antimicrobial activity against Clostridium difficile CD5D harboring GyrB Ser416Ala mutant gene selected after 8 ug/ml of levofloxacin by Etest method.
Test [4] concerns Clostridioides difficile. The experiment in a line: Antimicrobial activity against Clostridium difficile C253g harboring GyrA Ala118Ser mutant gene selected after 8 ug/ml of moxifloxacin by Etest method.
Test [5] has as its system Clostridioides difficile. As to the kind of experiment: Antimicrobial activity against Clostridium difficile C253a selected after 2 ug/ml of moxifloxacin by Etest method.
The subject of test [6] is Clostridioides difficile. The experiment in a line: Antimicrobial activity against Clostridium difficile BI2a harboring GyrB Arg447Lys mutant gene selected after 2 ug/ml of moxifloxacin by Etest method. In short, it runs like this: as §1
Test [7] has as its system Clostridioides difficile. The experiment in a line: Antimicrobial activity against Clostridium difficile C253C selected after 4 ug/ml of levofloxacin by Etest method.
For test [8], the system named is Clostridioides difficile. As to the kind of experiment: Antimicrobial activity against Clostridium difficile C253E selected after 8 ug/ml of levofloxacin by Etest method.
In test [9] the test system is Clostridioides difficile. As to the kind of experiment: Antimicrobial activity against Clostridium difficile 630i harboring GyrB […] mutant gene selected after 8 ug/ml of moxifloxacin by Etest method. In short, it runs like this:
as §1

Test [10] deals with Clostridioides difficile. As to the kind of experiment: Antimicrobial activity against Clostridium difficile C253b selected after 2 ug/ml of moxifloxacin by Etest method.
Test [11] concerns Clostridioides difficile. The experiment in a line: Antimicrobial activity against Clostridium difficile 630e selected after 4 ug/ml of moxifloxacin by Etest method. In short, it runs like this:
as §1

The test system of test [12] is Clostridioides difficile. The experiment in a line: Antimicrobial activity against Clostridium difficile A422a selected after 2 ug/ml of moxifloxacin by Etest method. In short, it runs like this:
as §1

The test system of test [13] is Clostridioides difficile. As to the kind of experiment: Antimicrobial activity against Clostridium difficile BI2A selected after 4 ug/ml of levofloxacin by Etest method. In short, it runs like this: as §1
Test [14] relates to Clostridioides difficile. As to the kind of experiment: Antimicrobial activity against Clostridium difficile 630b selected after 2 ug/ml of moxifloxacin by Etest method. In short, it runs like this:
as §1

Test [15] concerns Clostridioides difficile. The experiment in a line: Antimicrobial activity against Clostridium difficile CD5h harboring GyrA Ala118Ser, Thr82Ala and GyrB Ser416Ala mutant gene selected after 8 ug/ml of moxifloxacin by Etest method.
Test [16] relates to Clostridioides difficile. The experiment in a line: Antimicrobial activity against Clostridium difficile BI2D harboring GyrB Glu466Lys mutant gene selected after 8 ug/ml of levofloxacin by Etest method. In short, it runs like this:
as §1

Test [17] has as its system Clostridioides difficile. As to the kind of experiment: Antimicrobial activity against Clostridium difficile 630C selected after 4 ug/ml of levofloxacin by Etest method. In short, it runs like this:
as §1

The test system of test [18] is Clostridioides difficile. As to the kind of experiment: Antimicrobial activity against Clostridium difficile CD5 2-g harboring GyrA Ala118Ser, Thr82Ala and GyrB Ser416Ala mutant genes selected after 8 ug/ml of moxifloxacin by Etest method.
The subject of test [19] is Clostridioides difficile. As to the kind of experiment: Antimicrobial activity against Clostridium difficile CD5h harboring GyrA Ala92Glu and GyrB Ser416Ala mutant genes selected after 8 ug/ml of moxifloxacin by Etest method.
The test system of test [20] is Clostridioides difficile. As to the kind of experiment: Antimicrobial activity against Clostridium difficile CD5B harboring GyrB Ser416Ala mutant gene selected after 4 ug/ml of levofloxacin by Etest method.
The subject of test [21] is Clostridioides difficile. The experiment in a line: Antimicrobial activity against Clostridium difficile CD5b harboring GyrB Ser416Ala mutant gene selected after 2 ug/ml of moxifloxacin by Etest method.
The test system of test [22] is Clostridioides difficile. The experiment in a line: Antimicrobial activity against Clostridium difficile A422i harboring GyrA Asp81Asn mutant gene selected after 8 ug/ml of moxifloxacin by Etest method. In short, it runs like this:
as §1

The subject of test [23] is Clostridioides difficile. As to the kind of experiment: Antimicrobial activity against Clostridium difficile BI2C selected after 4 ug/ml of levofloxacin by agar dilution method. For orientation: In agar dilution the substance is mixed into plates at graded concentrations.
Test [24] relates to Clostridioides difficile. As to the kind of experiment: Antimicrobial activity against Clostridium difficile CD25 expressing tcdA, tcdB gene and GyrB Ser416Ala mutant by agar dilution method.
Test [25] concerns Clostridioides difficile. The experiment in a line: Antimicrobial activity against Clostridium difficile CD5h harboring GyrA Ala118Ser, Thr82Ala and GyrB Ser416Ala mutant genes selected after 8 ug/ml of moxifloxacin by agar dilution method.
Test [26] has as its system Clostridioides difficile. As to the kind of experiment: Antimicrobial activity against Clostridium difficile BI2 by agar dilution method.
In test [27] the test system is Clostridioides difficile. As to the kind of experiment: Antimicrobial activity against Clostridium difficile 630F harboring GyrA Ala118Val mutant gene selected after 8 ug/ml of levofloxacin by agar dilution method.
The subject of test [28] is Clostridioides difficile. As to the kind of experiment: Antimicrobial activity against Clostridium difficile CD5A harboring GyrB Ser416Ala mutant gene selected after 4 ug/ml of levofloxacin by agar dilution method.
For test [29], the system named is Clostridioides difficile. As to the kind of experiment: Antimicrobial activity against Clostridium difficile 630a selected after 2 ug/ml of moxifloxacin by agar dilution method.
The test system of test [30] is Clostridioides difficile. The experiment in a line: Antimicrobial activity against Clostridium difficile C253i harboring GyrA Ala118Ser mutant gene selected after 8 ug/ml of moxifloxacin by agar dilution method.
The subject of test [31] is Clostridioides difficile. As to the kind of experiment: Antimicrobial activity against Clostridium difficile A422D harboring GyrB Leu451Phe mutant gene selected after 8 ug/ml of levofloxacin by agar dilution method.
Test [32] concerns Clostridioides difficile. The experiment in a line: Antimicrobial activity against Clostridium difficile 630f selected after 4 ug/ml of moxifloxacin by agar dilution method.
The subject of test [33] is Clostridioides difficile. The experiment in a line: Antimicrobial activity against Clostridium difficile CD5 2-g harboring GyrA Ala118Ser, Thr82Ala and GyrB Ser416Ala mutant genes selected after 8 ug/ml of moxifloxacin by agar dilution method.
Test [34] concerns Clostridioides difficile. The experiment in a line: Antimicrobial activity against Clostridium difficile 630i harboring GyrB […] mutant gene selected after 8 ug/ml of moxifloxacin by agar dilution method.
Test [35] has as its system Clostridioides difficile. As to the kind of experiment: Antimicrobial activity against Clostridium difficile BI2F harboring GyrB Glu466Lys mutant gene selected after 8 ug/ml of levofloxacin by agar dilution method.
The subject of test [36] is Clostridioides difficile. The experiment in a line: Antimicrobial activity against Clostridium difficile C253 expressing tcdA and tcdB gene by agar dilution method.
Test [37] relates to Clostridioides difficile. The experiment in a line: Antimicrobial activity against Clostridium difficile A422G harboring GyrA Thr82Ile and GyrB Leu451Phe mutant genes selected after 8 ug/ml of levofloxacin by agar dilution method.
The subject of test [38] is Clostridioides difficile. The experiment in a line: Antimicrobial activity against Clostridium difficile 630C selected after 4 ug/ml of levofloxacin by agar dilution method.
Test [39] relates to Clostridioides difficile. As to the kind of experiment: Antimicrobial activity against Clostridium difficile BI2a harboring GyrB Arg447Lys mutant gene selected after 2 ug/ml of moxifloxacin by agar dilution method.
Test [40] has as its system Clostridioides difficile. The experiment in a line: Antimicrobial activity against Clostridium difficile A422F harboring GyrB Leu451Phe mutant gene selected after 8 ug/ml of levofloxacin by agar dilution method.
The test system of test [41] is Clostridioides difficile. The experiment in a line: Antimicrobial activity against Clostridium difficile 630b selected after 2 ug/ml of moxifloxacin by agar dilution method.
In test [42] the test system is Clostridioides difficile. The experiment in a line: Antimicrobial activity against Clostridium difficile C253g harboring GyrA Ala118Ser mutant gene selected after 8 ug/ml of moxifloxacin by agar dilution method.

A value given as a limit tells only on which side of the number the result lay.

As for `COc1c(N2CCNC(C)C2)c(F)cc2c(=O)c(C(=O)O)cn(C3CC3)c12` (configuration not stated) [GATIFLOXACIN], the minimum inhibitory concentration (MIC) with Clostridioides difficile [1] is 1.5 µg/mL; with Clostridioides difficile [2] it was 2 µg/mL; in the test with Clostridioides difficile [3] it was 2 µg/mL; with Clostridioides difficile [4], 8 µg/mL; with Clostridioides difficile [5], 1 µg/mL; in the test on Clostridioides difficile [6] it was 1.5 µg/mL. Further, the MIC was 0.5 µg/mL in the test on Clostridioides difficile [7]; 1 µg/mL in the test on Clostridioides difficile [8]; not below 32 µg/mL in the test with Clostridioides difficile [9]; 1 µg/mL in the test with Clostridioides difficile [10]; 2 µg/mL in the test on Clostridioides difficile [11]; 1.5 µg/mL in the test on Clostridioides difficile [12]. Also, the MIC in the test on Clostridioides difficile [13] is 2 µg/mL; in the test with Clostridioides difficile [14] it was 0.75 µg/mL; with Clostridioides difficile [15] it was 16 µg/mL; in the test with Clostridioides difficile [16], not below 32 µg/mL; in the test on Clostridioides difficile [17], 0.75 µg/mL; in the test on Clostridioides difficile [18] it was 16 µg/mL. The MIC in the test on Clostridioides difficile [19] is 3 µg/mL; with Clostridioides difficile [20], 0.5 µg/mL; in the test with Clostridioides difficile [21], 0.75 µg/mL; with Clostridioides difficile [22], not below 32 µg/mL.

Regarding `C[C@H]1COc2c(N3CCN(C)CC3)c(F)cc3c(=O)c(C(=O)O)cn1c23.C[C@H]1COc2c(N3CCN(C)CC3)c(F)cc3c(=O)c(C(=O)O)cn1c23.O` [LEVOFLOXACIN], the MIC in the test with Clostridioides difficile [23] was 1 µg/mL; against Clostridioides difficile [24] it was 2 µg/mL; in the test with Clostridioides difficile [25], 64 µg/mL; in the test on Clostridioides difficile [26], 2 µg/mL; in the test on Clostridioides difficile [27], 8 µg/mL; with Clostridioides difficile [28], 1 µg/mL. Moreover, the MIC in the test with Clostridioides difficile [29] was found to be 4 µg/mL; with Clostridioides difficile [30], 64 µg/mL; with Clostridioides difficile [31], 2 µg/mL; in the test with Clostridioides difficile [32], 4 µg/mL; in the test on Clostridioides difficile [33], 64 µg/mL; in the test with Clostridioides difficile [34], 64 µg/mL. Further, the MIC in the test on Clostridioides difficile [35] was found to be 16 µg/mL; in the test on Clostridioides difficile [36] it was 2 µg/mL; in the test on Clostridioides difficile [37], 64 µg/mL; in the test on Clostridioides difficile [38] it was 1 µg/mL; with Clostridioides difficile [39] it was 8 µg/mL; in the test with Clostridioides difficile [40] it was 2 µg/mL. The results for the MIC in the test with Clostridioides difficile [41] and in the test with Clostridioides difficile [42] were 4 µg/mL and 64 µg/mL, respectively.
